This assay concerns A549. In words: Induction of cell cycle arrest in human A549 cells assessed as accumulation at sub-G1 phase at 30 to 300 nM after 24 hrs by propidium iodide staining based flow cytometry. Format: functional. In outline: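 A-549 cells treated with 0, 30, 100 or 300 nM for 24 h, fixed in ice-cold 70% EtOH, stained with propidium iodide; phase populations calculated from ploidy by flow cytometry.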
For orientation: Flow cytometry measures light scatter and fluorescence of single cells or particles in a stream.

Active and inactive are the calls of the source. No cut-off for these calls is given here.

On to `CC[C@@]1(OC(=O)CN/C(Cc2ccc(OC)cc2)=N/S(=O)(=O)c2ccc(C)cc2)C(=O)OCc2c1cc1n(c2=O)Cc2cc3ccccc3nc2-1`, for which the outcome was Active.

The values are drawn from ChEMBL document CHEMBL3352466 (J Med Chem, 2014).
